Several values for one entry are separate records, joined by “and”; a condition that tells them apart may be missing. Equal entries are not always repeated.
Assays:
Assay type in all cases: in vitro ADME
CYP2C9 = CYP2C9 (Homo sapiens, UniProt P11712); experiment: C152 metabolism; details: for Specific rate: CYP2C9
Outline: (§1)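 Human P450s in Supersomes that co-express human CPR and cytochrome b5. Reaction in 0.1 M Na-HEPES pH 7.4 with 60 mM KCl, stirred at 30 °C. C152 0.1–30 μM added from acetone stock; 200 μM NADPH starts it. Fluorescence rise read at 500 nm (isosbestic, mono-demethylation step). Rate is the linear slope over 3–5 min, scaled by the C151–C152 fluorescence difference. Michaelis–Menten or Hill fit, Vmax per P450, 2–6 runs; rate at 30 μM computed from fit.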

CYP3A4 [1] = biological target: T1, CYP3A4 (Homo sapiens, UniProt P08684); experiment: Projected involvement in C152 metabolism in HLM
T1 sequence (P08684 2-503 limits assumed): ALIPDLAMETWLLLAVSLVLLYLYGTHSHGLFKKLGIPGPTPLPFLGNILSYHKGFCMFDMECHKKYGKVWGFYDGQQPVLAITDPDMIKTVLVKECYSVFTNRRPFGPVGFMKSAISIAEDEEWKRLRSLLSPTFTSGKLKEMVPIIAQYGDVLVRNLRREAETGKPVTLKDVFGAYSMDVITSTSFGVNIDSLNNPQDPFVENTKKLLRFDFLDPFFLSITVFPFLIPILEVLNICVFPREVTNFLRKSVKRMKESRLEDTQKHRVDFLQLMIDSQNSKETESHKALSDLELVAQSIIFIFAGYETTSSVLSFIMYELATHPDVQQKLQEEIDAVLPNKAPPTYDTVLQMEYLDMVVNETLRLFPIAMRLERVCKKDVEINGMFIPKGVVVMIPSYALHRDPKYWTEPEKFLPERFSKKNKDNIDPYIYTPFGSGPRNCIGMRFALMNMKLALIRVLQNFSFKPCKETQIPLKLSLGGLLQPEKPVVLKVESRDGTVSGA
Outline: (§2)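 Calculated values, no new incubations. Each of seven C152-metabolizing P450s has a fractional content in the pooled HLM P450 pool (LC-MS/MS MRM). That fraction is multiplied by its Supersome Vmax (saturation) or by its rate at 30 μM C152 from Hill or Michaelis–Menten parameters. Expected participation (% TNR) is each normalized rate divided by the sum of all seven.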

CYP3A5 = CYP3A5 (Homo sapiens, UniProt P20815); experiment: Projected involvement in C152 metabolism in HLM
CYP3A5, sequence (P20815 whole entry): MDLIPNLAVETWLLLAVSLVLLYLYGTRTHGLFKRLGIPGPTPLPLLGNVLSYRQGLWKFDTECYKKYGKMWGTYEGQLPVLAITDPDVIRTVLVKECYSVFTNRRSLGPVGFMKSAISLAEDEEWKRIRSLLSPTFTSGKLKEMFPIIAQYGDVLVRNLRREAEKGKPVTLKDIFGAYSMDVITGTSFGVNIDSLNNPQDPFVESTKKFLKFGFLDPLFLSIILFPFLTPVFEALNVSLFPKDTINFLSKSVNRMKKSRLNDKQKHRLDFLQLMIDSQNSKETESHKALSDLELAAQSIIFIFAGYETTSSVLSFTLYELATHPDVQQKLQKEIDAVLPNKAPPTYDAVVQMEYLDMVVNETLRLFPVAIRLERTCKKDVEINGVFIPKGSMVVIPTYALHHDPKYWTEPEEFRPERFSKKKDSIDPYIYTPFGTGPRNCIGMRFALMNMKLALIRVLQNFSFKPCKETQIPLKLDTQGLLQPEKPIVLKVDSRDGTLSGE
Outline: as §2

CYP1A2 = biological target: T2, CYP1A2 (Homo sapiens, UniProt P05177); experiment: Projected involvement in C152 metabolism in HLM
T2 sequence (P05177 2-516 limits assumed): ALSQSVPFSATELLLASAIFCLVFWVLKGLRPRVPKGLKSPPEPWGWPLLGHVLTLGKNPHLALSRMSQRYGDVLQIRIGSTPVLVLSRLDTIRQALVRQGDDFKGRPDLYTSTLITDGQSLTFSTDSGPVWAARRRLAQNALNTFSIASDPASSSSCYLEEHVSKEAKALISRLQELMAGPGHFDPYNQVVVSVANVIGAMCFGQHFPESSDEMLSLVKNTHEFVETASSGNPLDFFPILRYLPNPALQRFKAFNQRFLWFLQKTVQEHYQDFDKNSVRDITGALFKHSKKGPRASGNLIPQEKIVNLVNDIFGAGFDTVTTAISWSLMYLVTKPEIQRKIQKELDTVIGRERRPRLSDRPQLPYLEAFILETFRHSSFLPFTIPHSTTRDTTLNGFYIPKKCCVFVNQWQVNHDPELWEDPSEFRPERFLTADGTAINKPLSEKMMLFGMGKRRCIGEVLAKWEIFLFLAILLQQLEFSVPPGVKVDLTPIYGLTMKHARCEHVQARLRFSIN
Outline: as §2

CYP3A4 [2] = biological target: T1, CYP3A4; experiment: C152 metabolism; details: for Specific rate: CYP3A4
Outline: as §1

CYP2D6 = CYP2D6 (Homo sapiens, UniProt P10635); experiment: C152 metabolism by Supersomes containing CYP2D6; details: recombinant CYP2D6 Supersomes
CYP2D6, sequence (P10635 whole entry): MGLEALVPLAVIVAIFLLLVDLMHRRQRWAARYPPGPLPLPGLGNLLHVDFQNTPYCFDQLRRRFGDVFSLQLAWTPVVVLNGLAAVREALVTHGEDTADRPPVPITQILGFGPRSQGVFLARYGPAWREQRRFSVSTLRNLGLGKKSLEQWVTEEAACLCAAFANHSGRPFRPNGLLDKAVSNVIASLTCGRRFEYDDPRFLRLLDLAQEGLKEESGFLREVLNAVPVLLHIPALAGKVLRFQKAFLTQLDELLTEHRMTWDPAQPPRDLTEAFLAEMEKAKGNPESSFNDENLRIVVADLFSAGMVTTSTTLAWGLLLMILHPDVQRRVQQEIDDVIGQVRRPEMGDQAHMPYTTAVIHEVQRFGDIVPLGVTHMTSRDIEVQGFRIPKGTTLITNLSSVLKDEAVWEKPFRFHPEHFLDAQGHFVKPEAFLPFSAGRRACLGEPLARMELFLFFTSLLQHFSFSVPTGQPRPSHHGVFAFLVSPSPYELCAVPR

[3] = system: human liver microsomes (HLM); experiment: Formation of C151 from C152
Outline: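 Probes hold 5–20 pmol P450 in 0.1 M Na-HEPES pH 7.4 with 60 mM KCl. C152 added from 0.5 or 4 mM acetone stock; reaction started with 500 μM NADPH (final), run 5 min at 30 °C with shaking. Quenched with isopropanol containing phenacetin internal standard, then centrifuged. C151 quantified by reverse-phase LC with ESI-positive MRM MS/MS (m/z 230.16→157.2). Michaelis–Menten or Hill fit; normalized per P450 (Supersomes) or CPR (HLM).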

CYP2B6 = biological target: T3, CYP2B6 (Homo sapiens, UniProt P20813); experiment: C152 metabolism; details: for Specific rate: CYP2B6
T3 sequence (P20813 1-491): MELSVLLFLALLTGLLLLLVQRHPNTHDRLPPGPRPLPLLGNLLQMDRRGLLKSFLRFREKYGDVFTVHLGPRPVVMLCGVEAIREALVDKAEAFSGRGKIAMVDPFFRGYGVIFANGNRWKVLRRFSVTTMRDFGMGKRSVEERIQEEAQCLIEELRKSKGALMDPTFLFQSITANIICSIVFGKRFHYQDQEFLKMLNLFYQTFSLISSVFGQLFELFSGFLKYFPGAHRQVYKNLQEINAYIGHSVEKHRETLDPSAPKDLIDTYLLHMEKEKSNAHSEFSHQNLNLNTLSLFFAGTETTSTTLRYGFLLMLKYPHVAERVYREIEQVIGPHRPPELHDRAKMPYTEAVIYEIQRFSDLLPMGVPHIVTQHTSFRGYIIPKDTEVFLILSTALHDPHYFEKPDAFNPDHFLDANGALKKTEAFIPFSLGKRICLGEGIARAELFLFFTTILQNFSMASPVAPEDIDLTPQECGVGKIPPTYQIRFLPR
Outline: as §1

[4] = at 30 μM C152, calculated from fit parameters
[5] = at saturation (Vmax in Supersomes)
[6] = at saturation of all P450 species
[7] = at saturation of all P450 species, % TNR

CYP2C9, sequence (P11712 whole entry): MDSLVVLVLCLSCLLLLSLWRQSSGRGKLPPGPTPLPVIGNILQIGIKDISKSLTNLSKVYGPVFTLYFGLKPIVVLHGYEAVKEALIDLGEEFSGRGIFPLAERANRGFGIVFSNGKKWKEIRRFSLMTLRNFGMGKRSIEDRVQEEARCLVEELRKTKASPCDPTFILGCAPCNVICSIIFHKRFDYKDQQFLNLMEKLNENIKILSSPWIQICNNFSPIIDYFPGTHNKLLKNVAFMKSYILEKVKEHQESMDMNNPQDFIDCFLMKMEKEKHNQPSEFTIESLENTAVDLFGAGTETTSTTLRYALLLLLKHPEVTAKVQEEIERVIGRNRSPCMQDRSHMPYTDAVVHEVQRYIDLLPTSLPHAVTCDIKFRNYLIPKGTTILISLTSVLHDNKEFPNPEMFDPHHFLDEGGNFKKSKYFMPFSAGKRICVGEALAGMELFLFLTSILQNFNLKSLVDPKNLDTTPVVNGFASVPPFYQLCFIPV

SMILES: CN(C)c1ccc2c(C(F)(F)F)cc(=O)oc2c1 [C152, 7-Dimethylamino-4-trifluromethylcoumarin]
- Specific rate (CYP2C9; [4]): 2.0 min⁻¹
- Specific rate (CYP2C9; [5]): 3.9 min⁻¹
- Vmax (C152 metabolism, fluorimetric assay) (CYP2C9; SS(2C9), mol C152 per mol P450 per min): 3.9 ± 1.2 min⁻¹
- Km (CYP2C9; read-out: KM or S50 (C152 metabolism, fluorimetric assay), SS(2C9), Michaelis-Menten fit, 30 °C, pH 7.4): 29 ± 8 µM
- Normalized rate (CYP3A4 [1]; at 30 μM C152): 10.3 min⁻¹
- Expected participation (CYP3A4 [1]; at 30 μM C152, % TNR): 84% and 84.75%
- Normalized rate (CYP3A4 [1]; [6]): 10.8 min⁻¹
- Normalized rate (CYP3A5; at 30 μM C152): 0.074 min⁻¹
- Expected participation (CYP3A5; at 30 μM C152, % TNR): 0.61%
- Normalized rate (CYP3A5; [6]): 0.120 min⁻¹
- Expected participation (CYP3A5; [7]): 0.91%
- Normalized rate (CYP1A2; at 30 μM C152): 0.375 min⁻¹
- Expected participation (CYP1A2; at 30 μM C152, % TNR): 3.08%
- Normalized rate (CYP1A2; [6]): 0.412 min⁻¹
- Expected participation (CYP1A2; [7]): 3.10%
- Specific rate (CYP3A4 [2]; [4]): 16.5 min⁻¹
- Specific rate (CYP3A4 [2]; [5]): 17.3 min⁻¹
- N, Hill coefficient (C152 metabolism, fluorimetric assay) (CYP3A4 [2]; SS(3A4)): 1.6±0.2
- Vmax (C152 metabolism, fluorimetric assay) (CYP3A4 [2]; SS(3A4), mol C152 per mol P450 per min): 17 ± 3 min⁻¹
- Fraction of C151 formed, Fluorimetry (CYP3A4 [2]; SS(3A4), scanning fluorimetry with PCA): 2.5±0.3%
- Km (CYP3A4 [2]; read-out: KM or S50 (C152 metabolism, fluorimetric assay), SS(3A4), Hill fit (S50), 30 °C, pH 7.4): 4.5 ± 1.2 µM
- activity with C152 (CYP2D6): no detectable activity
- Vmax (Formation of C151, LC-MS) ([3]; mol C151 formed, normalized per CPR): 1.3 ± 0.2 min⁻¹
- Km ([3]; read-out: KM or S50 (Formation of C151, LC-MS), Michaelis-Menten fit): 3 ± 0.5 µM
- Specific rate (CYP2B6; [4]): 46.6 min⁻¹
- Specific rate (CYP2B6; [5]): 49.3 min⁻¹
- Vmax (C152 metabolism, fluorimetric assay) (CYP2B6; SS(2B6), mol C152 per mol P450 per min): 49 ± 11 min⁻¹
- Fraction of C151 formed, Fluorimetry (CYP2B6; SS(2B6), scanning fluorimetry with PCA): 7.3±3.4%
- Km (CYP2B6; read-out: KM or S50 (C152 metabolism, fluorimetric assay), SS(2B6), Michaelis-Menten fit, 30 °C, pH 7.4): 1.8 ± 0.2 µM

From paper PMC7740640 (Xenobiotica; the fate of foreign compounds in biological …, 2020)
